Measured values reported in ChEMBL document CHEMBL3112511, “1,2-Dihydro-2-oxopyridine-3-carboxamides: the C-5 substituent is responsible for functionality switch at CB2 cannabinoid receptor” (Eur J Med Chem, 2014).
Calls of active or inactive are those of the source. The calls are words filed in the database; no cut-off is given here.

Assays:
HEK293 = experiment: Selectivity index, ratio of Ki for human recombinant CB1 receptor expressed in HEK293 cell membranes to Ki for human recombinant CB2 receptor expressed in HEK293 cell membranes; format: cell-based
Cannabinoid receptor 2 [1] = target: T1, Cannabinoid receptor 2 (Homo sapiens, UniProt P34972); experiment: Displacement of [3H]CP55,940 from human recombinant CB2 receptor expressed in HEK293 cell membranes after 90 mins
Cannabinoid receptor 1 [2] = target: Cannabinoid receptor 1 (Homo sapiens, UniProt P21554); experiment: Displacement of [3H]CP55,940 from human recombinant CB1 receptor expressed in HEK293 cell membranes after 90 mins
Cannabinoid receptor 2 [3] = target: T1, Cannabinoid receptor 2; experiment: Neutral antagonist activity at human CB2 receptor expressed in CHO membranes by [35S]GTPgammaS binding assay in presence of SR144528; format: functional, cell membranes
How it was run: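 [35S]GTPgammaS binding in hCB2-CHO membranes; compound added against inverse agonist SR144528 at 3 nM to assess reversal of its response. Three independent experiments in duplicate.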

[4] = target: Cannabinoid receptor 1 (Rattus norvegicus) (UniProt P20272); experiment: Agonist activity at CB1 receptor in rat cerebellar membranes at <10 uM by [35S]GTPgammaS binding assay; format: functional, cell membranes; conditions: Cerebellum, Membrane
How it was run: (§1)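 [35S]GTPgammaS binding in rat cerebellar membranes as CB1R-mediated G protein activity; compounds tested for stimulation or antagonism. Three independent experiments in duplicate.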

Cannabinoid receptor 2 [5] = target: T1, Cannabinoid receptor 2; experiment: Competitive antagonist activity at human CB2 receptor expressed in CHO membranes assessed as inhibition of HU-210-induced [35S]GTPgammaS binding; format: functional, cell membranes; conditions: read-out: pA2 (converted)
How it was run: (§2)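 [35S]GTPgammaS binding in hCB2-CHO membranes; test compound against HU210 (1 nM for single-point reversal; full HU210 dose-responses for competitive analysis, pA2 derived). Three independent experiments in duplicate.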

Cannabinoid receptor 2 [6] = target: T1, Cannabinoid receptor 2; experiment: Partial inverse agonist activity at human CB2 receptor expressed in CHO membranes by [35S]GTPgammaS binding assay relative to basal control; format: functional, cell membranes
How it was run: (§3)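 [35S]GTPgammaS binding in membranes from hCB2-transfected CHO cells; stimulation or inhibition of constitutive activity measured from dose-response curves. Mock-transfected cell membranes as control. Three independent experiments in duplicate.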

Cannabinoid receptor 2 [7] = target: T1, Cannabinoid receptor 2; experiment: Antagonist activity at human CB2 receptor expressed in CHO membranes assessed as inhibition of HU-210-induced [35S]GTPgammaS binding; format: functional, cell membranes; how it was run: as §2
[8] = target: Cannabinoid receptor 1 (Rattus norvegicus) (UniProt P20272); experiment: Antagonist activity at CB1 receptor in rat cerebellar membranes at <10 uM by [35S]GTPgammaS binding assay; format: functional, cell membranes; conditions: Cerebellum, Membrane; how it was run: as §1
Cannabinoid receptor 2 [9] = target: T1, Cannabinoid receptor 2; experiment: Agonist activity at human CB2 receptor expressed in CHO membranes by [35S]GTPgammaS binding assay; format: functional, cell membranes; how it was run: as §3
[10] = Selectivity ratio of EC50 for CB1 receptor in rat cerebellar membranes to EC50 for human CB2 receptor expressed in CHO membranes; format: cell membranes
Cannabinoid receptor 1 [11] = target: Cannabinoid receptor 1 (Rattus norvegicus, UniProt P20272); experiment: Agonist activity at CB1 receptor in rat cerebellar membranes by [35S]GTPgammaS binding assay; format: functional, cell membranes, Cerebellum, Membrane; how it was run: as §1
Cannabinoid receptor 2 [12] = target: T1, Cannabinoid receptor 2; experiment: Inverse agonist activity at human CB2 receptor expressed in CHO membranes by [35S]GTPgammaS binding assay; format: functional, cell membranes; how it was run: as §3

T1 sequence (P34972 whole entry): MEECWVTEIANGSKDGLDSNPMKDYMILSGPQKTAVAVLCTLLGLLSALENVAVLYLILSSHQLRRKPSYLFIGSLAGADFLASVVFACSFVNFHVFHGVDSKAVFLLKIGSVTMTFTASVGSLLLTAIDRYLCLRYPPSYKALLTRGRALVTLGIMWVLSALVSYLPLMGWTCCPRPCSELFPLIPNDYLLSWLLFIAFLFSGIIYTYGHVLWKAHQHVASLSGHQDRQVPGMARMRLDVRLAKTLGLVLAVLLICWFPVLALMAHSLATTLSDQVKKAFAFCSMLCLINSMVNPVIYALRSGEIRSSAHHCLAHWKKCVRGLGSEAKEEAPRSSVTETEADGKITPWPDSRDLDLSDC
Sequence of Cannabinoid receptor 1 (Homo sapiens, UniProt P21554) (P21554 whole entry): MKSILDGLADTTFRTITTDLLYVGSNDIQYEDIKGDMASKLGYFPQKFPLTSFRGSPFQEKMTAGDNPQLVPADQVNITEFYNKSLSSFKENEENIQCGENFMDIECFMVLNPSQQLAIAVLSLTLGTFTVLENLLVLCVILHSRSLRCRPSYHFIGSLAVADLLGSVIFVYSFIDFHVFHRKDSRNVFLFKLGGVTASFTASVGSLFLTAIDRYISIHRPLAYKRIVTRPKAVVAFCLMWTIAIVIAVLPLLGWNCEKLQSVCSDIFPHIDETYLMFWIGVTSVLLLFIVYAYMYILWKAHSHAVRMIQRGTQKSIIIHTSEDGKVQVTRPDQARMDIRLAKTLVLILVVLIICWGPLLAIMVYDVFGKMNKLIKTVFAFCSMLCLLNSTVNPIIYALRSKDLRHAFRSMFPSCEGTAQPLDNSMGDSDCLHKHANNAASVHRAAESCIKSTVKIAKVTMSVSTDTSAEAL
Sequence of Cannabinoid receptor 1 (Rattus norvegicus) (P20272 whole entry): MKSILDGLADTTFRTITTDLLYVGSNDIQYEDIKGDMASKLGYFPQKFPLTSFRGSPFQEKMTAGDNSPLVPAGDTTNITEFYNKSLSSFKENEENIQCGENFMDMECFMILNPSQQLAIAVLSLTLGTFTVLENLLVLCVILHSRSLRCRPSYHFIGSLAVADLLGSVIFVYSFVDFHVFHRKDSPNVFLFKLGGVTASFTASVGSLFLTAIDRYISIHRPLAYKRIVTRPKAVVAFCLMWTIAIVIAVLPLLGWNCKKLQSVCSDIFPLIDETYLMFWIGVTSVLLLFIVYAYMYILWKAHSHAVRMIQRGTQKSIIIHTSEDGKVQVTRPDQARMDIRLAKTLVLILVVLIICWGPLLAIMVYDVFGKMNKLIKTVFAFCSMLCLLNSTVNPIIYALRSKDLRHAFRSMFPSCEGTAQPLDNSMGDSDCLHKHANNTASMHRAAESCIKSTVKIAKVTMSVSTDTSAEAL
Sequence of Cannabinoid receptor 1 (Rattus norvegicus, UniProt P20272) (P20272 whole entry): as above

| Structure (SMILES) | Ratio Ki (HEK293) | Ki (Cannabinoid receptor 2 [1]) [nM] | Ki (Cannabinoid receptor 1 [2]) [nM] | other results |
| --- | --- | --- | --- | --- |
| CC1CCC(NC(=O)c2cccnc2OCc2ccc(F)cc2)CC1 (stereo not drawn) | 11 | 80 | 884 |  |
| COc1ccc(-c2cc(C(=O)NC3CCCCCC3)c(=O)n(Cc3ccc(F)cc3)c2)cc1 | 63 | 1 | 63 | Activity (Cannabinoid receptor 2 [3]): Active; Activity [4]: inactive; Kb (Cannabinoid receptor 2 [5]): 100 nM; Activity (Cannabinoid receptor 2 [6]): 88%; inhibition (Cannabinoid receptor 2 [7]): Dose-dependent effect; Activity [8]: inactive; Activity (Cannabinoid receptor 2 [9]): inactive |
| O=C(NC1CCCCCC1)c1cc(Br)cn(Cc2ccc(F)cc2)c1=O | 4 | 2.2 | 8.8 |  |
| O=C(NC1CCCCCC1)c1cccn(Cc2ccc(I)cc2)c1=O | 6.8 | 187 | 1270 |  |
| CCCCn1cccc(C(=O)NC2CCC(C)CC2)c1=O (stereo not drawn) | 15.6 | 104 | 1620 |  |
| O=C(NC1CCCCCC1)c1cc(/C=C/c2ccccc2)cn(Cc2ccc(F)cc2)c1=O | 3 | 7.9 | 24 |  |
| CCCCn1cc(Br)cc(C(=O)NC2CCCCCC2)c1=O | 4.5 | 5.1 | 23 |  |
| CC1CCC(NC(=O)c2cccn(Cc3ccccc3)c2=O)CC1 (stereo not drawn) | 7.3 | 53 | 386 |  |
| CC1CCC(NC(=O)c2cccn(CCCO)c2=O)CC1 (stereo not drawn) |  | > 10000 | > 10000 |  |
| O=C(NC1CCCCCC1)c1cc(-c2ccc(F)cc2)cn(Cc2ccc(F)cc2)c1=O | 8.6 | 2.8 | 24 |  |
| O=C(NC1CCCCCC1)c1cccn(Cc2ccc(Cl)cc2)c1=O | 13.1 | 4.2 | 55 |  |
| O=C(NC1CCCCCC1)c1cc(Br)cn(CCN2CCOCC2)c1=O | 3.7 | 65 | 243 |  |
| O=C(NC1CCCCCC1)c1cccn(Cc2ccc(F)cc2)c1=O | 5.5 |  |  | Ratio EC50 [10]: 200; EC50 (Cannabinoid receptor 2 [9]): 6.31 nM; EC50 (Cannabinoid receptor 1 [11]): 1580 nM |
| O=C(O)CCCn1cccc(C(=O)NC2CCCCCC2)c1=O |  | > 10000 | > 10000 |  |
| O=C(NC1CCCCCC1)c1cc(-c2ccccc2)cn(Cc2ccc(F)cc2)c1=O | 29 | 1.2 | 35 | Activity [4]: inactive; Activity [8]: inactive; IC50 (Cannabinoid receptor 2 [12]): 1.58 nM |
| CCOC(=O)/C=C/c1cc(C(=O)NC2CCCCCC2)c(=O)n(Cc2ccc(F)cc2)c1 | 1.8 | 13.7 | 24.8 |  |
| CCCCOc1ncc(Br)cc1C(=O)NC1CCCCCC1 |  | 396 | > 10000 |  |
| CC1CCC(NC(=O)c2cccnc2OCc2ccccc2)CC1 (stereo not drawn) | 5.2 | 594 | 3090 |  |
| O=C(NC1CCCCCC1)c1cccnc1OCc1ccccc1 | 4 | 481 | 1920 |  |
| O=C(NC1CCCCCC1)c1cc(-c2ccc(F)cc2)cn(CCN2CCOCC2)c1=O | 43.4 | 63 | 2730 |  |
| CC1CCC(NC(=O)c2cccn(CCO)c2=O)CC1 (stereo not drawn) |  | > 10000 | > 10000 |  |
| O=C(NC1CCCCCC1)c1cccn(Cc2ccccc2)c1=O | 7 | 8 | 56 |  |
| CCCn1cccc(C(=O)NC2CCC(C)CC2)c1=O (stereo not drawn) |  | 583 | > 10000 |  |
| CCOC(=O)CCCn1cccc(C(=O)NC2CCCCCC2)c1=O |  | 1830 | > 10000 |  |
| O=C(NC1CCCCCC1)c1cccn(Cc2cccc(I)c2)c1=O | 4.6 | 397 | 1830 |  |
| CC1CCC(NC(=O)c2cccn(Cc3ccc(F)cc3)c2=O)CC1 (stereo not drawn) | 14.6 | 4.8 | 70 |  |
